Results published in ChEMBL document CHEMBL4433251, “Discovery of BR102375, a new class of non-TZD PPARγ full agonist for the treatment of type 2 diabetes” (Bioorg Med Chem Lett, 2019).
The source made the active and inactive calls. The calls are words filed in the database; no cut-off is given here.

Legend:
[1] = target: T1, Peroxisome proliferator-activated receptor gamma (Mus musculus) (UniProt P37238); assay: Agonist activity at GAL4-tagged mouse PPARgamma LBD expressed in monkey CV1 cells assessed as receptor transactivation incubated for 24 hrs by luciferase reporter gene assay relative to telmisartan; format: cell-based
T1 sequence (whole entry): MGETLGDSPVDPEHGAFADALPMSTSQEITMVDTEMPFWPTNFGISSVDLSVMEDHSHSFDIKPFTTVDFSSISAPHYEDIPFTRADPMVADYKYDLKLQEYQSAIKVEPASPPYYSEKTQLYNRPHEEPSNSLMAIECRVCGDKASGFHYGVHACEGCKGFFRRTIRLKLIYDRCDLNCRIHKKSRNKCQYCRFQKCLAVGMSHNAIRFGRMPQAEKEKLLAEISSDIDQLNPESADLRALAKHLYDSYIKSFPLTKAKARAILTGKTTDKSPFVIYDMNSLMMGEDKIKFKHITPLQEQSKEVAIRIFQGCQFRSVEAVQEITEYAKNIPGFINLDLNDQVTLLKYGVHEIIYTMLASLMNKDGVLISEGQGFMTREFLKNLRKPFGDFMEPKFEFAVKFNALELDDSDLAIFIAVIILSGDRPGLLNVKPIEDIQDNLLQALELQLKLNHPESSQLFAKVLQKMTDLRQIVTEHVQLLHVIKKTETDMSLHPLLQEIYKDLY

[2] = target: T2, Peroxisome proliferator-activated receptor gamma (Homo sapiens, UniProt P37231); assay: Agonist activity at PPARgamma (unknown origin) assessed as receptor transactivation after 24 hrs by TK-PPRE-Luc expressing cells based luciferase reporter gene assay
T2 sequence (P37231 whole entry): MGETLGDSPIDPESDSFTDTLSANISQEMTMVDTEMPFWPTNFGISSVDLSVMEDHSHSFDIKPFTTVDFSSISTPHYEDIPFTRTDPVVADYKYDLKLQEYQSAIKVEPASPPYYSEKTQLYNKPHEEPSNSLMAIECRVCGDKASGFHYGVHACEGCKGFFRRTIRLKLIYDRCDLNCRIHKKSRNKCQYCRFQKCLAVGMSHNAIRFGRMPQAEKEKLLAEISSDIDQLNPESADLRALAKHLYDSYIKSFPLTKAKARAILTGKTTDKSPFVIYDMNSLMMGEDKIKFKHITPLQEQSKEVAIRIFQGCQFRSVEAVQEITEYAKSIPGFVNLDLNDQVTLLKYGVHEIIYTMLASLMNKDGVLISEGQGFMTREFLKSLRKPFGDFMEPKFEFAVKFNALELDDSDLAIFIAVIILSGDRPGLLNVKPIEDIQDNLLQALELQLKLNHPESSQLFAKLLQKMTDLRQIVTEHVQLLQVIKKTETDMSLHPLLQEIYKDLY
Procedure, shortened: (§1)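 Luciferase reporter gene assay in cells transfected with PPRE and luciferase genes; luciferase induction measured over a range of concentrations to derive EC50 and Amax; Amax expressed as a percentage relative to pioglitazone.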

[3] = target: T3, Peroxisome proliferator-activated receptor gamma (Homo sapiens) (UniProt P37231); assay: Agonist activity at PPARgamma (unknown origin) assessed as receptor transactivation after 24 hrs by TK-PPRE-Luc expressing cells based luciferase reporter gene assay relative to pioglitazone; procedure, shortened: as §1
T3 sequence (whole entry): T2 sequence (P37231 whole entry)

hERG (KCNH2) = hERG (KCNH2) (Homo sapiens, UniProt Q12809); assay: Inhibition of human ERG at 10 uM
Procedure, shortened: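 hERG: % inhibition measured at 10 µM.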

[4] = Stability in mouse liver microsomes assessed as parent compound remaining at 30 mins; format: ADME, Microsome; details: read-out: Stability
Procedure, shortened: (§2)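 Compound incubated with liver microsomes (mouse, rat, dog, human) for 30 min; stability expressed as % of parent concentration remaining.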

[5] = Stability in rat liver microsomes assessed as parent compound remaining at 30 mins; format: ADME, Microsome; details: read-out: Stability; procedure, shortened: as §2
[6] = Stability in dog liver microsomes assessed as parent compound remaining at 30 mins; format: ADME, Canis lupus familiaris, Microsome; details: read-out: Stability; procedure, shortened: as §2
[7] = Stability in human liver microsomes assessed as parent compound remaining at 30 mins; format: ADME, Microsome; details: read-out: Stability; procedure, shortened: as §2
CYP1A2 = target: T4, CYP1A2 (Homo sapiens, UniProt P05177); assay: Inhibition of CYP1A2 (unknown origin) assessed as enzyme remaining activity at 10 uM; format: ADME; details: read-out: INH
T4 sequence (P05177 whole entry): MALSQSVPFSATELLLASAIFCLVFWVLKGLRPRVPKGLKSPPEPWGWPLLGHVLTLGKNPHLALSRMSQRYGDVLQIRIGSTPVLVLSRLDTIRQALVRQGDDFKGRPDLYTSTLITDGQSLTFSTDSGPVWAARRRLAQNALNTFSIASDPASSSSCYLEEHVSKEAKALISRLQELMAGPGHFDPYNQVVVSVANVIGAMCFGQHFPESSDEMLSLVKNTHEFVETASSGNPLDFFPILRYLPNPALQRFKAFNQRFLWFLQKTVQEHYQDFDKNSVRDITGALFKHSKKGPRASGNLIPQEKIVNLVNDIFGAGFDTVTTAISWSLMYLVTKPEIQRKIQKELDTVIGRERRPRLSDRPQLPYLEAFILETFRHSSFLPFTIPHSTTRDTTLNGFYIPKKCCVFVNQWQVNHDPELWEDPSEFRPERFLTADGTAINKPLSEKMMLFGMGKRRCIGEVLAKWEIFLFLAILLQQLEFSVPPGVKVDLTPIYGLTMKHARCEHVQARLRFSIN
Procedure, shortened: (§3)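 CYP isoforms 1A2, 2C9, 2C19, 2D6, 3A4: % remaining enzyme activity in presence of 10 uM compound.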

CYP2C9 = CYP2C9 (Homo sapiens, UniProt P11712); assay: Inhibition of CYP2C9 (unknown origin) assessed as enzyme remaining activity at 10 uM; format: ADME; details: read-out: INH; procedure, shortened: as §3
CYP2C19 = CYP2C19 (Homo sapiens, UniProt P33261); assay: Inhibition of CYP2C19 (unknown origin) assessed as percentage remaining activity at 10 uM; format: ADME; details: read-out: INH; procedure, shortened: as §3
CYP2D6 = CYP2D6 (Homo sapiens, UniProt P10635); assay: Inhibition of CYP2D6 (unknown origin) assessed as percentage remaining activity at 10 uM; format: ADME; details: read-out: INH; procedure, shortened: as §3
CYP3A4 = CYP3A4 (Homo sapiens, UniProt P08684); assay: Inhibition of CYP3A4 (unknown origin) assessed as percentage remaining activity at 10 uM; format: ADME; details: read-out: INH; procedure, shortened: as §3
[8] = Half life in mouse at 10 mg/kg, po; format: ADME, organism-based; details: in vivo
[9] = Tmax in mouse at 10 mg/kg, po; format: ADME, organism-based; details: in vivo
[10] = Cmax in mouse at 10 mg/kg, po; format: ADME, organism-based; set-up: dose 10 mg/kg, route oral; details: in vivo
[11] = AUClast in mouse at 10 mg/kg, po; format: ADME, organism-based; set-up: dose 10 mg/kg, route oral, time 0 - last; details: in vivo
Mus musculus [12] = assay: Antidiabetic activity in db/db mouse assessed as reduction in random blood glucose level at 30 mg/kg, po administered daily once for 2 weeks; format: functional, organism-based
Mus musculus [13] = assay: Antidiabetic activity in db/db mouse assessed as reduction in body weight gain at 30 mg/kg, po administered daily once for 2 weeks; format: functional, organism-based
Mus musculus [14] = assay: Antidiabetic activity in db/db mouse assessed as reduction in blood glucose level at 30 mg/kg, po administered daily once for 2 weeks and measured on day 14 by OGTT method; format: functional, organism-based
[15] = Toxicity in db/db mouse assessed as reduction in food intake at 30 mg/kg, po administered daily once and measured on day 7; format: organism-based; details: in vivo
[16] = target: T1, Peroxisome proliferator-activated receptor gamma (Mus musculus); assay: Agonist activity at PPARgamma in mouse 3T3-L1 cells assessed as increase in CD36 RNA expression at 10 uM by qRT-PCR analysis; format: cell-based
[17] = target: T1, Peroxisome proliferator-activated receptor gamma (Mus musculus); assay: Agonist activity at PPARgamma in mouse 3T3-L1 cells assessed as increase in AP2 RNA expression at 10 uM by qRT-PCR analysis; format: cell-based
[18] = target: T1, Peroxisome proliferator-activated receptor gamma (Mus musculus); assay: Agonist activity at PPARgamma in mouse 3T3-L1 cells accessed as increase in insulin stimulated 2-deoxy-D-glucose uptake at 10 uM pre-incubated for 20 mins followed by 2-deoxy-D-glucose addition and measured after 20 to 40 mins by glucose uptake assay; format: cell-based
3T3-L1 = assay: Induction of preadipocyte differentiation in mouse 3T3L1 cells grown in insulin medium assessed as conversion to matured adipocytes measured after 6 days by oil red O staining based phase contrast microscopy; format: functional, cell-based
Mus musculus [19] = assay: Antidiabetic activity in db/db mouse assessed as reduction in random blood glucose level at 75 mg/kg, po administered via gavage twice daily for 2 weeks and measured once a week; format: functional, organism-based
Mus musculus [20] = assay: Antidiabetic activity in db/db mouse assessed as reduction in body weight gain at 75 mg/kg, po administered via gavage twice daily for 2 weeks and measured on day 14; format: functional, organism-based
Mus musculus [21] = assay: Antidiabetic activity in db/db mouse assessed as reduction in blood glucose level at 75 mg/kg, po administered twice daily for 2 weeks and measured on day 14 by OGTT method; format: functional, organism-based
[22] = Toxicity in db/db mouse assessed as reduction in food intake at 75 mg/kg, po administered via gavage twice daily and measured on day 7; format: organism-based; details: in vivo
[23] = Half life in rat at 10 mg/kg, po; format: ADME, organism-based; details: in vivo
[24] = Tmax in rat at 10 mg/kg, po; format: ADME, organism-based; details: in vivo
[25] = Cmax in rat at 10 mg/kg, po; format: ADME, organism-based; set-up: dose 10 mg/kg, route oral; details: in vivo
[26] = AUClast in rat at 10 mg/kg, po; format: ADME, organism-based; set-up: dose 10 mg/kg, time 0 - last, route oral; details: in vivo

Sequence of CYP2C19 (P33261 whole entry): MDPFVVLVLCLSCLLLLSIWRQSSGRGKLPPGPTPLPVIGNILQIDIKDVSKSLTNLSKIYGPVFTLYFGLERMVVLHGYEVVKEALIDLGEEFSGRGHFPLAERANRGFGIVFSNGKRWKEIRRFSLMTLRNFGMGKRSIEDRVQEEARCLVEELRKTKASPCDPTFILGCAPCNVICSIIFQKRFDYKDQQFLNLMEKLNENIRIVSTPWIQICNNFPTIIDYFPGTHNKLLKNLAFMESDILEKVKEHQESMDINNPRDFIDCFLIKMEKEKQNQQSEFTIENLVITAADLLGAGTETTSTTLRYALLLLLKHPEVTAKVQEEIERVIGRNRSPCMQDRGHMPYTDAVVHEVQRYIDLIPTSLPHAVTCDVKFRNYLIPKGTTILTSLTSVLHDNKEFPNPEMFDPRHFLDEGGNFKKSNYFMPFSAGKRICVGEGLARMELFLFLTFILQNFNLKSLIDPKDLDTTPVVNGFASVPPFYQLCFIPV
Sequence of hERG (KCNH2) (Q12809 whole entry): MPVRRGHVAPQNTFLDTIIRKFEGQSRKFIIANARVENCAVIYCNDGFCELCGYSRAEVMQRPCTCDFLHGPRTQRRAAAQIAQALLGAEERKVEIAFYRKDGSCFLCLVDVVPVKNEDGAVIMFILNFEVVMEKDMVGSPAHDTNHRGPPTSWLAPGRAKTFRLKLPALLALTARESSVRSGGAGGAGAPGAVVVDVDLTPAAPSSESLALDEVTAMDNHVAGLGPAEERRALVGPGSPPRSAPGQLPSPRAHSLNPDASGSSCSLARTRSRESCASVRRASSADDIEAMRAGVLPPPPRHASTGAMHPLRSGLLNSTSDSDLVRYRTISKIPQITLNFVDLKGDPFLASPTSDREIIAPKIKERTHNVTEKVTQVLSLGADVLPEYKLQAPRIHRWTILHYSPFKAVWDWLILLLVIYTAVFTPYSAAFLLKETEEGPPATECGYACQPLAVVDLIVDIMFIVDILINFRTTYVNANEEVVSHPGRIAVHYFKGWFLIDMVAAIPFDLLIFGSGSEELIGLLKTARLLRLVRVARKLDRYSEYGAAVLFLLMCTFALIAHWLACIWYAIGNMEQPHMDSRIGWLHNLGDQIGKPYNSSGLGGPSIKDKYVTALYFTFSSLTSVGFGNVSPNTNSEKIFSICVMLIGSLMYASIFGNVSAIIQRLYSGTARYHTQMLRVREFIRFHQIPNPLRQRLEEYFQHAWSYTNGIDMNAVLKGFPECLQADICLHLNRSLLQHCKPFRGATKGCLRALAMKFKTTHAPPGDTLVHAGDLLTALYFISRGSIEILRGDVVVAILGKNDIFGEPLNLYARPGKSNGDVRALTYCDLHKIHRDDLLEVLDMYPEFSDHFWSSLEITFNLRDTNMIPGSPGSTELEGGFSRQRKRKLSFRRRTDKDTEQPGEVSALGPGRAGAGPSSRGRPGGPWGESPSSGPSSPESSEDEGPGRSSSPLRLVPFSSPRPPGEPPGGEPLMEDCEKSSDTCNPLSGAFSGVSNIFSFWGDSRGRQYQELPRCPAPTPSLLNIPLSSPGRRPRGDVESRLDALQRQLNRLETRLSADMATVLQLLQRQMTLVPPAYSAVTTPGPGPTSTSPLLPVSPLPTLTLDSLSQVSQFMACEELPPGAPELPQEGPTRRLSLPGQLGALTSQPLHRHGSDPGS
Sequence of CYP2C9 (P11712 whole entry): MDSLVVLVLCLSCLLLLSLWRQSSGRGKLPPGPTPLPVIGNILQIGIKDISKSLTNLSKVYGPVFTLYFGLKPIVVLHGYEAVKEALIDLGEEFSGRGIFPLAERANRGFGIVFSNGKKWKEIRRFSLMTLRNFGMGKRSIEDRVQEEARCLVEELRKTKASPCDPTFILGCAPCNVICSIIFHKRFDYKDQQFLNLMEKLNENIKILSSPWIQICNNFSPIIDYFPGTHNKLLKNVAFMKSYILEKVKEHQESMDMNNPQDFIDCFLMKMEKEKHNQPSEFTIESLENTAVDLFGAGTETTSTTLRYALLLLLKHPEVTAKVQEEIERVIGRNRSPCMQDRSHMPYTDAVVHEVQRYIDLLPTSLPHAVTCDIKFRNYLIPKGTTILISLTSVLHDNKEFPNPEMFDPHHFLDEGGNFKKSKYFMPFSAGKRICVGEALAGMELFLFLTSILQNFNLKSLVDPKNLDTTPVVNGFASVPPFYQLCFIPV
Sequence of CYP2D6 (P10635 whole entry): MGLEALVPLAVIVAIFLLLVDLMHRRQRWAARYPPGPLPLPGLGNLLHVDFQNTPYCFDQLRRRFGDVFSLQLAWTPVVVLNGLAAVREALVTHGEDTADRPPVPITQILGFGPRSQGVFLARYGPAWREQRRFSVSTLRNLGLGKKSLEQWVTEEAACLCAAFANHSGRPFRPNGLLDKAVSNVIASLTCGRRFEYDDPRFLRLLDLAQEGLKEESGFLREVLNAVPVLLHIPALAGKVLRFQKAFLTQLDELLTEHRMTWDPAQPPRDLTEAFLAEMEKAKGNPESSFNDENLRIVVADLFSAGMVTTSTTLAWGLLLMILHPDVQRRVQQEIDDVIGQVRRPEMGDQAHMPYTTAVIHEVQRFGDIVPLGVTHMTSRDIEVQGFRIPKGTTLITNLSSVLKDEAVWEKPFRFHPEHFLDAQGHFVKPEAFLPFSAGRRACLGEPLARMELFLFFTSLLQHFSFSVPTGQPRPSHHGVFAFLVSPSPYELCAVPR
Sequence of CYP3A4 (P08684 whole entry): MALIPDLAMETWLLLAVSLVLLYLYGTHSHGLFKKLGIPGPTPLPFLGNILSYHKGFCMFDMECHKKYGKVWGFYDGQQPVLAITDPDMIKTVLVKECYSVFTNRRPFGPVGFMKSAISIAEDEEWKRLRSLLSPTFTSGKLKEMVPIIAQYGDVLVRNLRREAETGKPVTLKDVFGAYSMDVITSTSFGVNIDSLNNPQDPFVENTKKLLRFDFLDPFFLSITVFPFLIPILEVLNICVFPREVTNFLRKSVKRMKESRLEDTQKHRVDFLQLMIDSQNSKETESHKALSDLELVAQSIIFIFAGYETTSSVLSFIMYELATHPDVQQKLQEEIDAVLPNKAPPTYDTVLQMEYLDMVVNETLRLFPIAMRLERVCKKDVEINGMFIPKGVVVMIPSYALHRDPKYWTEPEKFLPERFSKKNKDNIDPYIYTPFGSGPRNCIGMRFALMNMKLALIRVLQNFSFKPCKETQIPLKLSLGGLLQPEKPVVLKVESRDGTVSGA

| Compound | %max [1] [%] | EC50 [2] [nM] | %max [3] [%] | inhibition at 10 µM (hERG (KCNH2)) [%] | remaining at 0.5 h [4] [%] | remaining at 0.5 h [5] [%] | remaining at 0.5 h [6] [%] | remaining at 0.5 h [7] [%] | activity at 10 µM (CYP1A2) [%] | activity at 10 µM (CYP2C9) [%] | activity at 10 µM (CYP2C19) [%] | activity at 10 µM (CYP2D6) [%] | activity at 10 µM (CYP3A4) [%] | half-life [8] [min] | Tmax [9] [min] | Cmax [10] [ng/mL] | AUC(0-t) [11] [ng·h/mL] | also measured |
| --- | --- | --- | --- | --- | --- | --- | --- | --- | --- | --- | --- | --- | --- | --- | --- | --- | --- | --- |
| CCCCc1nc(C(C)C)c(Cc2nc(C)no2)c(=O)n1Cc1ccc(-c2ccccc2-c2noc(=O)[nH]2)cc1 | 207 | 1050 | 93 |  |  |  |  |  |  |  |  |  |  |  |  |  |  |  |
| CCCCc1nc(C(C)C)c(Cc2nc(C(C)(C)C)no2)c(=O)n1Cc1ccc(-c2ccccc2-c2noc(=O)[nH]2)cc1 |  | 590 | 123 | 16 | 24 | 13 | 13 | 12 | 92 | 33 | 78 | 89 | 50 | 49.2 | 19.8 | 547 | 581 |  |
| CCc1ccc(CCOc2ccc(CC3SC(=O)NC3=O)cc2)nc1 (configuration not stated) [PIOGLITAZONE] |  |  |  |  |  |  |  |  |  |  |  |  |  |  |  |  |  | Activity (Mus musculus [12]): Active; Activity (Mus musculus [13]): inactive; Activity (Mus musculus [14]): Active; Activity [15]: Toxic |
| CCCCc1nc(C)c(Cc2nc(C(C)(C)C)no2)c(=O)n1Cc1ccc(-c2ccccc2-c2noc(=O)[nH]2)cc1 | 331 | 280 | 98 | 8.3 | 11 | 12 | 11 | 17 | 88 | 57 | 84 | 93 | 64 | 70.8 | 19.8 | 949 | 584 | Activity [16]: Active; Activity [17]: Active; Activity [18]: Active; Activity (3T3-L1): Dose-dependent effect; Activity (Mus musculus [19]): Active; Activity (Mus musculus [20]): inactive; Activity (Mus musculus [21]): Active; Activity [22]: Toxic; half-life [23]: 107 min; Tmax [24]: 18 min; Cmax [25]: 1320 ng/mL; AUC(0-t) [26]: 889 ng·h/mL |
